From ChEMBL document CHEMBL1148823, “Inactivation of O(6)-alkylguanine-DNA alkyltransferase by folate esters of O(6)-benzyl-2'-deoxyguanosine and of O(6)-[4-(hydroxymethyl)benzyl]guanine” (J Med Chem, 2007) come the findings set out here.

Activity calls are given as the source filed them. No cut-off for these calls is given here.

For assay [1], the species on record is Homo sapiens. The experiment in a line: Inactivation of human alkyltransferase in absence of DNA. In outline: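 Purified recombinant human alkyltransferase was incubated with a range of inhibitor concentrations for 30 min at 37°C. The reaction buffer was 50 mM Tris-HCl pH 7.6, 0.1 mM EDTA and 5.0 mM dithiothreitol, with 50 μg hemocyanin and no DNA. ED50 was read from plots of % remaining activity against inhibitor concentration. Values are means of 3–5 repeats or of two experiments.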

Assay [2] is filed under the species Homo sapiens. The experiment in a line: (§1) Inactivation of human alkyltransferase in presence of DNA. In outline:
(§2)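 Purified recombinant human alkyltransferase was incubated with a range of inhibitor concentrations plus 10 μg calf thymus DNA for 30 min at 37°C. The buffer was 50 mM Tris-HCl pH 7.6, 0.1 mM EDTA and 5.0 mM DTT. ED50 came from graphs of % remaining activity against inhibitor concentration. Values are means of 3–5 repeats or of two experiments.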

Another assay relates to HT-29. Nature of the assay: Induction of sensitization to BCNU-induced killing in human HT29 cells. The class given is functional, cell-based. Put shortly: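 HT29 cells in RPMI with 10% FBS were given inhibitor for 2 h before 40 μM BCNU for 2 h. Alternatively, cells grown 48 h in folate-free RPMI got inhibitor for 8 h before 20 μM BCNU for 2 h. Inhibitor-containing medium followed for 16–18 h. Cells were replated at 250–1000 per flask and grown 8 days. Survival was scored as crystal violet-stained colonies.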

The next assay has as its system KB. The experiment in a line: Induction of sensitization to BCNU-induced killing in human KB cells. The class given is functional, cell-based. In outline:
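KB cells were grown 48 h in folate-free RPMI with 10% FBS and plated at 10⁶ per flask. After 24 h they were exposed to inhibitor at different concentrations for 8 h, then 40 μM BCNU for 2 h. Medium with inhibitor but no BCNU was given for 16–18 h. Cells were replated at 250–1000 per flask for 8 days of colony formation. Colonies were stained with crystal violet and counted.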

The subject of a further assay is A549. The experiment in a line: Induction of sensitization to BCNU-induced killing in human A549 cells. The format is functional, cell-based. Put shortly: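 A549 cells were grown 48 h in folate-free RPMI with 10% FBS and plated at 10⁶ per flask. After 24 h they were given inhibitor at various concentrations for 8 h, then 20 μM BCNU for 2 h. Medium was replaced with inhibitor-containing medium for 16–18 h. Cells were replated at 250–1000 per flask and grown 8 days. Crystal violet-stained colonies were counted.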

Assay [3] relates to T1, Methylated-DNA--protein-cysteine methyltransferase (Homo sapiens), P16455 [P140K].
T1 sequence (whole entry): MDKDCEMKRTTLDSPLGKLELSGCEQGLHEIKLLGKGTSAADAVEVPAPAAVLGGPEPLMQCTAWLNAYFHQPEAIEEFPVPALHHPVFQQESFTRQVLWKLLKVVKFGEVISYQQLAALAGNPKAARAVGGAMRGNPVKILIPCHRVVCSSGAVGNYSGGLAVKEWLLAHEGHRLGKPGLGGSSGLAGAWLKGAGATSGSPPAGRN
Nature of the assay: Inactivation of human alkyltransferase P140K mutant.

The nature of assay [4]: as §1. Put shortly:
as §2

As to `Nc1nc(OCc2ccccc2)c2nc[nH]c2n1`, the ED50 in the assay filed under Homo sapiens [1] came to 0.3 µM; in the assay listed under Homo sapiens [2], 0.1 µM.

Turning to `Nc1nc(OCc2ccc(CO)cc2)c2nc[nH]c2n1`, in the assay with HT-29, the outcome was Active. Also, the ED50 stood at 0.4 µM in the assay filed under Homo sapiens [1] and 0.1 µM in the assay listed under Homo sapiens [2].

Regarding `Nc1nc(OCc2ccccc2)c2ncn([C@H]3C[C@H](O)[C@@H](CO)O3)c2n1`, the ED50 is 2 µM in the assay filed under Homo sapiens [1] and 40 µM in the assay listed under Homo sapiens [2].

Turning to `Nc1nc(OCc2ccccc2)c2ncn([C@H]3C[C@H](OC(=O)CC[C@H](NC(=O)c4ccc(NCc5cnc6nc(N)[nH]c(=O)c6n5)cc4)C(=O)O)[C@@H](CO)O3)c2n1`, the outcome in the assay on KB, with HT-29 and with A549 was Active. Further, the figures for the ED50 (in the assay listed under Homo sapiens [1]; in the assay listed under Homo sapiens [2]; in assay [3]) were 0.016 µM, 0.68 µM and 100 µM, respectively.

On to `Nc1nc(OCc2ccc(COC(=O)CC[C@H](NC(=O)c3ccc(NCc4cnc5nc(N)[nH]c(=O)c5n4)cc3)C(=O)O)cc2)c2nc[nH]c2n1`, for which the ED50 in the assay listed under Homo sapiens [1] worked out at 0.7 µM; in the assay listed under Homo sapiens [2], 0.24 µM.

`Nc1nc(OCc2ccccc2)c2ncn([C@H]3C[C@H](O)[C@@H](COC(=O)CC[C@H](NC(=O)c4ccc(NCc5cnc6nc(N)[nH]c(=O)c6n5)cc4)C(=O)O)O3)c2n1`: the result in the assay with KB, in the assay with HT-29 and in the assay on A549 was Active. This compound registered an ED50 in the assay filed under Homo sapiens [1] of 0.64 µM. Also, the EC50 in assay [4] was determined as 3.06 µM.

Broadly, the EC50 is the concentration that produces a half-maximal response.
